The results in this text go back to ChEMBL document CHEMBL1129645, “A novel series of [2-[methyl(2-phenethyl)amino]-2-oxoethyl] benzene-containing leukotriene B4 antagonists: initial structure-activity relationships” (J Med Chem, 1996).

Broadly, the IC50 is the midpoint of a concentration-inhibition curve. Read a low IC50 as inhibition by little substance.

Assay [1] has as its target Leukotriene B4 receptor (Cavia porcellus). Kind of assay: Binding affinity for Leukotriene B4 receptor of guinea pig spleen membranes.
Assay [2] concerns the target T1, Leukotriene B4 receptor 1 (Homo sapiens, UniProt Q15722). Kind of assay: Compound tested for binding affinity against Leukotriene B4 receptor using radioligand binding assay from Human PMN cells at a concentration of 300 nM. The assay is classed as cell-based. Put shortly: (§1)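 Human PMNs from acid-citrate-dextrose blood, used within 2 h, isolated by dextran sedimentation and Histopaque 1077 with hypotonic erythrocyte lysis. Cells were resuspended in Hanks/5 mM HEPES pH 7.4/1% ovalbumin. Compound in DMSO, 0.5 nM [3H]LTB4 and 3 × 10^6 PMN/mL were incubated 20 min at 4 °C, then GF/B filtered and scintillation counted. Nonspecific binding was defined with 1 µM LTB4. Read-out was % inhibition or IC50.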

The subject of assay [3] is Leukotriene B4 receptor (Cavia porcellus). Kind of assay: Compound tested for binding affinity against Leukotriene B4 receptor using radioligand binding assay from guinea pig spleen membranes at a concentration of 300 nM. Conditions: Membrane.
Assay [4] has as its target T1, Leukotriene B4 receptor 1. Kind of assay: (§2) Compound tested for binding affinity against Leukotriene B4 receptor using radioligand binding assay from Human PMN cells. It counts as cell-based. Put shortly: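 Cells were resuspended in Hanks/5 mM HEPES pH 7.4/1% ovalbumin. Compound in DMSO, 0.5 nM [3H]LTB4 and 3 × 10^6 PMN/mL were incubated 20 min at 4 °C, then GF/B filtered and scintillation counted. Nonspecific binding was defined with 1 µM LTB4. Read-out was % inhibition or IC50.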

For assay [5], the target named is T1, Leukotriene B4 receptor 1. The description is as §2. The assay is classed as cell-based. Put shortly:
as §1
This is another data set of the same source.

T1 sequence (Q15722 whole entry): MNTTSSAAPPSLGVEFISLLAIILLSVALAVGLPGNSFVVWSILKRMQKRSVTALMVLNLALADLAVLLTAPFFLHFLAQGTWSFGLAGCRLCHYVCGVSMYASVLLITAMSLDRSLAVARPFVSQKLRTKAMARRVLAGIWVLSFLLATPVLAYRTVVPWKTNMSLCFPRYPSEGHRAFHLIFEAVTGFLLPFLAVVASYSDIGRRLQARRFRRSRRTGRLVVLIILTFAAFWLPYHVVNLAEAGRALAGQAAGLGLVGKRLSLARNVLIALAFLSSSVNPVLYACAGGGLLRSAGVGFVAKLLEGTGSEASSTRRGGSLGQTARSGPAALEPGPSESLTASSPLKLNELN

Compound `C/C(=C\c1cc(CC(=O)N(C)CCc2ccccc2)ccc1-c1ccccc1)C(=O)O` registered an IC50 in assay [1] of 65 nM.
Consider `CN(CCc1ccccc1)C(=O)Cc1cc(CC(=O)O)cc(OC/C=C/c2ccccc2)c1`, for which the I in assay [2] is 16%. For the same compound, the IC50 in assay [1] worked out at 1200 nM.
For `COC(=O)c1cc(CC(=O)N(C)CCc2ccccc2)ccc1-c1ccccc1`, the results for the I in assay [2] and in assay [3] were 0% and 37%, respectively.
As for `CN(CCc1ccccc1)C(=O)Cc1ccc(OCc2ccccc2)cc1`, the IC50 is 900 nM in assay [4] and 65.6 nM in assay [1].
`CN(CCc1ccccc1)C(=O)Cc1ccc(-c2ccccc2)c(CO)c1`: the I in assay [2] is 18%.
On to `CN(CCc1ccccc1)C(=O)Cc1cccc(OCc2ccccc2)c1`, for which the IC50 in assay [1] turned out to be 225 nM.
As for `CN(CCc1ccccc1)C(=O)Cc1ccc(-c2ccccc2)c(C(=O)O)c1`, the IC50 in assay [1] came to 27 nM.
Take `CN(CCc1ccccc1)C(=O)Cc1cc(CC(=O)O)cc(OCc2ccccc2)c1`: in assay [1], the 50% inhibitory concentration (IC50) came to 200 nM.
In the case of `CN(CCc1ccccc1)C(=O)Cc1cc(OCC(=O)O)cc(OCc2ccccc2)c1`, the IC50 in assay [1] came to 53.3 nM. Compared with the last compound, the IC50 is about 3.8-fold lower.
Turning to `C/C(=C\C(=O)O)c1cc(CC(=O)N(C)CCc2ccccc2)cc(OCc2ccccc2)c1`, the I in assay [2] is 29%. The compound also returned an IC50 in assay [1] of 143 nM.
Take `CN(CCc1ccccc1)C(=O)Cc1cc(OCc2ccccc2)ccc1C(=O)O`: in assay [2], the I came out at 28%. This compound also registered an IC50 in assay [1] of 250 nM.
As for `CN(CCc1ccccc1)C(=O)Cc1ccc(-c2ccccc2)c(/C=C/C(=O)O)c1`, the figures for the IC50 in assay [5] and in assay [1] were 200 nM and 44.6 nM, respectively.
As to `CN(CCc1ccccc1)C(=O)Cc1ccc(OCc2ccccc2)c(/C=C/C(=O)O)c1`, the I in assay [2] is 27%. The half-inhibitory concentration (IC50) in assay [1] worked out at 2.27 nM.
